Measurements as given in ChEMBL document CHEMBL3124882, “Semi-synthesis of acylated triterpenes from olive-oil industry wastes for the development of anticancer and anti-HIV agents” (Eur J Med Chem, 2014).
Activity calls are given as the source filed them. The rule behind the calls is not given here.

Experiments:
B16-F10 [1] = assay: Induction of apoptosis in mouse B16F10 cells assessed as total apoptotic cells at 2 X IC50 after 72 hrs by annexin V-FITC/propidium iodide staining-based FACS analysis (reference value: 13.7 +/- 2.7%); format: functional
B16-F10 [2] = assay: Induction of apoptosis in mouse B16F10 cells assessed as late apoptotic cells at 2 X IC50 after 72 hrs by annexin V-FITC/propidium iodide staining-based FACS analysis (reference value: 9.8 +/- 2.2%); format: functional
B16-F10 [3] = assay: Induction of apoptosis in mouse B16F10 cells assessed as early apoptotic cells at IC50 after 72 hrs by annexin V-FITC/propidium iodide staining-based FACS analysis (reference value: 3.9 +/- 0.4%); format: functional
B16-F10 [4] = assay: Induction of apoptosis in mouse B16F10 cells assessed as total apoptotic cells at IC50 after 72 hrs by annexin V-FITC/propidium iodide staining-based FACS analysis (reference value: 13.7 +/- 2.7%); format: functional
B16-F10 [5] = assay: Induction of apoptosis in mouse B16F10 cells assessed as normal cells at 2 X IC50 after 72 hrs by annexin V-FITC/propidium iodide staining-based FACS analysis (reference value: 77.9 +/- 1.5%); format: functional
B16-F10 [6] = assay: Induction of apoptosis in mouse B16F10 cells assessed as normal cells at IC50 after 72 hrs by annexin V-FITC/propidium iodide staining-based FACS analysis (reference value: 77.9 +/- 1.5%); format: functional
B16-F10 [7] = assay: Induction of apoptosis in mouse B16F10 cells assessed as early apoptotic cells at 2 X IC50 after 72 hrs by annexin V-FITC/propidium iodide staining-based FACS analysis (reference value: 3.9 +/- 0.4%); format: functional
B16-F10 [8] = assay: Induction of apoptosis in mouse B16F10 cells assessed as late apoptotic cells at IC50 after 72 hrs by annexin V-FITC/propidium iodide staining-based FACS analysis (reference value: 9.8 +/- 2.2%); format: functional
B16-F10 [9] = assay: Induction of ROS generation in mouse B16F10 cells at IC50 to 2 X IC50 after 72 hrs by rhodamine123/propidium iodide staining-based FACS analysis; format: functional, cell-based
In short: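 B16F10 cells, 11·10^4 per well, treated 72 h at IC50 or 2×IC50, then given fresh medium with dihydrorhodamine 123 at a final 5 µg/mL for 30 min. Cells washed, resuspended in PBS and read by flow cytometry for Rh123 and PI fluorescence (excitation 500 nm, emission 536 nm). Rh123+ cells scored ROS-positive regardless of PI. Three experiments in duplicate, mean ± S.E.M.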

B16-F10 [10] = assay: Cytotoxicity against mouse B16F10 cells after 72 hrs by MTT assay; format: functional, cell-based; settings: B16-F10, 72 h
In short: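 B16F10 cells (DMEM, 2 mM glutamine, 10% heat-inactivated FCS, penicillin/streptomycin; subconfluent) seeded at 11·10^3 per well and exposed to 0–80 µg/mL for 72 h. Compounds were diluted from a 10 mg/mL stock in 50% DMSO/PBS. MTT 0.5 mg/mL for 2 h, formazan dissolved in DMSO, absorbance at 550 nm. Viability is relative to untreated controls; IC50 from four assays of six replicates, mean ± S.E.M.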

B16-F10 [11] = assay: Induction of apoptosis in mouse B16F10 cells assessed as necrotic cells at 2 X IC50 after 72 hrs by annexin V-FITC/propidium iodide staining-based FACS analysis (reference value: 4.0 +/- 0.6%); format: functional
Protease = Protease (Human immunodeficiency virus 1, UniProt Q9YQ12); assay: Inhibition of HIV1 recombinant protease expressed in Escherichia coli using Abz-Ala-Arg-Val-Nle-Tyr(NO2)-Glu-Ala-Nle-NH2 as substrate by FRET assay
Chain of Protease (Q9YQ12 whole entry): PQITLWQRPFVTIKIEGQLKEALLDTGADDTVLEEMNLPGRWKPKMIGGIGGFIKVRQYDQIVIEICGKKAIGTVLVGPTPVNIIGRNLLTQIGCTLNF

B16-F10 [12] = assay: Induction of apoptosis in mouse B16F10 cells assessed as necrotic cells at IC50 after 72 hrs by annexin V-FITC/propidium iodide staining-based FACS analysis (reference value: 4.0 +/- 0.6%); format: functional

IC50 (Protease)	SMILES	Activity (B16-F10 [1])	Activity (B16-F10 [2])	Activity (B16-F10 [3])	Activity (B16-F10 [4])	Activity (B16-F10 [5])	Activity (B16-F10 [6])	Activity (B16-F10 [7])	Activity (B16-F10 [8])	Activity (B16-F10 [9])	IC50 (B16-F10 [10])	Activity (B16-F10 [11])	Activity (B16-F10 [12])
3.4 µM	CC(=O)O[C@H]1CC[C@]2(C)[C@H]3CC=C4[C@@H]5CC(C)(C)CC[C@]5(C(=O)O)CC[C@@]4(C)[C@]3(C)CC[C@H]2C1(C)C [ACETYL OLEANOLIC ACID]	48%	33.4%	14.4%	54.7%	46.3%	39.5%	14.6%	40.3%	Active	64.7 µM	5.7%	5.8%
–	CC1(C)CC[C@]2(C(=O)OCc3ccccc3)CC[C@]3(C)C(=CC[C@@H]4[C@@]5(C)CC[C@H](OC(=O)CCC(=O)O)C(C)(C)[C@@H]5CC[C@]43C)[C@@H]2C1	91.6%	17.6%	16.6%	72.1%	7.7%	16.9%	74%	55.5%	inactive	23.2 µM	0.7%	11.1%
–	CCCC(=O)O[C@@H]1C[C@]2(C)[C@H]3CC=C4[C@@H]5CC(C)(C)CC[C@]5(C(=O)O)CC[C@@]4(C)[C@]3(C)CC[C@H]2C(C)(C)[C@H]1O	83%	30%	55.6%	77.7%	10.2%	21%	53%	22.1%	Active	107 µM	6.8%	1.2%
–	CC(=O)O[C@@H]1C[C@]2(C)[C@H]3CC=C4[C@@H]5CC(C)(C)CC[C@]5(C(=O)OCc5ccccc5)CC[C@@]4(C)[C@]3(C)CC[C@H]2C(C)(C)[C@H]1O	98.4%	27.1%	66%	86%	1.1%	12.9%	71.3%	20%	Active	39.6 µM	0.6%	1.2%
–	CC1(C)CC[C@]2(C(=O)OCc3ccccc3)CC[C@]3(C)C(=CC[C@@H]4[C@@]5(C)C[C@@H](OC(=O)CCCC(=O)O)[C@H](O)C(C)(C)[C@@H]5CC[C@]43C)[C@@H]2C1	78.9%	19.8%	10.6%	25.2%	20.2%	73.3%	59.1%	14.6%	Active	63.2 µM	0.9%	1.6%
–	CC1(C)CC[C@]2(C(=O)OCc3ccccc3)CC[C@]3(C)C(=CC[C@@H]4[C@@]5(C)CC[C@H](OC(=O)CCCC(=O)O)C(C)(C)[C@@H]5CC[C@]43C)[C@@H]2C1	90.4%	24.6%	20.6%	58.4%	8.1%	25.8%	65.8%	37.9%	inactive	29.9 µM	1.6%	15.9%
–	CCC(=O)O[C@H]1CC[C@]2(C)[C@H]3CC=C4[C@@H]5CC(C)(C)CC[C@]5(C(=O)O)CC[C@@]4(C)[C@]3(C)CC[C@H]2C1(C)C	60.8%	16.5%	47%	74.4%	37.2%	24.3%	44.3%	27.4%	Active	161 µM	2%	1.3%
–	CC(=O)O[C@@H]1C[C@]2(C)[C@H]3CC=C4[C@@H]5CC(C)(C)CC[C@]5(C(=O)O)CC[C@@]4(C)[C@]3(C)CC[C@H]2C(C)(C)[C@H]1OC(C)=O	88.9%	59.3%	8.7%	61.6%	9.7%	31.4%	29.6%	52.9%	Active	44.1 µM	1.5%	7.1%
0.4 µM	CC1(C)CC[C@]2(C(=O)OCc3ccccc3)CC[C@]3(C)C(=CC[C@@H]4[C@@]5(C)CC[C@H](OC(=O)c6ccccc6C(=O)O)C(C)(C)[C@@H]5CC[C@]43C)[C@@H]2C1	95.4%	28.5%	64.3%	94.6%	3.7%	3.9%	66.9%	30.3%	inactive	26.8 µM	1%	1.5%
0.8 µM	CC1(C)CC[C@]2(C(=O)OCc3ccccc3)CC[C@]3(C)C(=CC[C@@H]4[C@@]5(C)C[C@@H](OC(=O)c6ccccc6C(=O)O)[C@H](O)C(C)(C)[C@@H]5CC[C@]43C)[C@@H]2C1	89.7%	46.2%	42.2%	64.7%	2.9%	32.8%	43.6%	22.5%	inactive	73.2 µM	7.5%	2.5%
124 µM	CCCCCC(=O)O[C@@H]1C[C@]2(C)[C@H]3CC=C4[C@@H]5CC(C)(C)CC[C@]5(C(=O)O)CC[C@@]4(C)[C@]3(C)CC[C@H]2C(C)(C)[C@H]1O	80.2%	17.5%	42.4%	61.4%	18.9%	34.8%	62.7%	19%	Active	34.6 µM	1.1%	3.9%
–	CC1(C)CC[C@]2(C(=O)O)CC[C@]3(C)C(=CC[C@@H]4[C@@]5(C)CC[C@H](OC(=O)c6ccccc6)C(C)(C)[C@@H]5CC[C@]43C)[C@@H]2C1	60%	50.5%	14%	51.6%	31.6%	44.6%	9.5%	37.6%	Active	162 µM	8.5%	3.8%
